# Source: ChEMBL document CHEMBL1134692, “QSAR study on the contribution of log P and E(s) to the in vitro antiprotozoal activity of glutathione derivatives” (J Med Chem, 2001)
# Legend:
# [1] = Partition coefficient (logP); type: physicochemical; conditions: octanol/water
# Leishmania donovani [2] = test: Inhibitory activity against Leishmania donovani; type: functional; conditions: read-out: ED50 (the source's name)
# How it was run: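 Starch-elicited peritoneal macrophages from female CD1 mice were plated at 4 × 10^4/well in RPMI-1640 with 10% HIFCS. After 24 h they were infected at 10:1 with L. donovani amastigotes (MHOM/ET/67/L82, hamster-passaged). Drug was given as a 3-fold dilution series in quadruplicate for 5 days. Activity was scored as the percentage of macrophages cleared of amastigotes. Sodium stibogluconate control.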
# [3] = Evaluated for its inhibitory activity against KB cells; type: functional; conditions: Homo sapiens, read-out: ED50 (the source's name)
# How it was run: (§1)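 KB cells (human oral pharyngeal carcinoma) grown in RPMI with 10% calf foetal serum at 37 °C, 5% CO2 in humidified air. Exposed to compound for 3 days under the same conditions, then viability read by Alamar Blue assay; ED50 reported.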
# Leishmania donovani [4] = test: (§2) Percent decrease in viable parasitesrelative to the control at 30 uM; type: functional
# How it was run: (§3)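 Single concentration of 30 μM in the intracellular amastigote macrophage assays. Inhibition is expressed as the percent decrease in viable parasites relative to untreated control.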
# [5] = system: Trypanosoma brucei brucei; test: Inhibitory activity against Trypanosoma brucei; type: functional; conditions: read-out: ED50 (the source's name)
# How it was run: (§4)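 T. b. brucei S427 bloodstream trypomastigotes kept in HMI-18 with 20% heat-inactivated FCS at 37 °C, 5% CO2. Parasites at 2 × 10^5/mL were mixed 1:1 with compound, run in triplicate as a 3-fold dilution series from 30 μM top. Incubated 3 days at 37 °C; Alamar Blue read-out on day 3 gave ED50. Pentamidine positive control.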
# [6] = Relative toxicity was evaluated as ED50 for KB cell line to that of ED50 for T.B. brucei; type: organism-based; conditions: trypanosoma brucei brucei, KB cells versus Trypanosoma brucei brucei; read-out: Relative toxicity
# How it was run: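 Ratio of ED50 against KB cells to ED50 against T. b. brucei bloodstream forms, each from the 3-day Alamar Blue assays.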
# Trypanosoma cruzi [7] = test: Evaluated for its inhibitory activity against Trypanosoma cruzi; NA= not active at 30 umol; type: functional, organism-based
# How it was run: (§5)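 Starch-elicited female CD1 mouse peritoneal macrophages (4 × 10^4/well, RPMI-1640, 10% HIFCS) were infected after 24 h at 5:1 with T. cruzi Y trypomastigotes derived from MDCK cultures. Drug was applied as a 3-fold dilution series in quadruplicate for 3 days. Activity was the percentage of macrophages cleared of amastigotes. Nifurtimox control.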
# Trypanosoma cruzi [8] = test: (§6) Percent decrease in viable parasitesrelative to the control; type: functional; how it was run: as §3
# Trypanosoma cruzi [9] = test: Evaluated for its inhibitory activity against Trypanosoma cruzi; type: functional; conditions: read-out: ED50 (the source's name); how it was run: as §5
# Trypanosoma cruzi [10] = test: as §2; type: functional; how it was run: as §3
# Leishmania donovani [11] = test: as §6; type: functional; how it was run: as §3
# [12] = system: Trypanosoma brucei brucei; test: Compound was evaluated for its inhibitory activity against Trypanosoma brucei; NA= not active at 30 umol; type: functional, organism-based; how it was run: as §4
# Homo sapiens = species on record: Homo sapiens; test: Compound was evaluated for its inhibitory activity against KBcells; type: functional; how it was run: as §1
Structure (SMILES),logP [1],EC50 (Leishmania donovani [2]) [µM],EC50 [3] [µM],inhibition at 30 µM (Leishmania donovani [4]) [%],EC50 [5] [µM],selectivity ratio [6],Activity against T. cruzi (Trypanosoma cruzi [7]),Inhibition (Trypanosoma cruzi [8]) [%],EC50 (Trypanosoma cruzi [9]) [µM],inhibition at 30 µM (Trypanosoma cruzi [10]) [%],Inhibition (Leishmania donovani [11]) [%],NA [12],ED50 (Homo sapiens) [µM]
COC(=O)CNC(=O)C(CSc1ccc([N+](=O)[O-])cc1[N+](=O)[O-])NC(=O)CCC(NC(=O)OCc1ccccc1)C(=O)O (configuration not stated),1.32,> 30,–,–,–,–,–,–,–,–,–,–,–
CCC(CC)OC(=O)CNC(=O)C(CSc1ccc([N+](=O)[O-])cc1[N+](=O)[O-])NC(=O)CCC(NC(=O)OCc1ccccc1)C(=O)OC(CC)CC (configuration not stated),5.89,> 30,213,17,3.74,57,–,–,–,–,–,–,–
CC(C)OC(=O)CNC(=O)C(CSc1ccc([N+](=O)[O-])cc1[N+](=O)[O-])NC(=O)CCC(NC(=O)OCc1ccccc1)C(=O)OC(C)C (configuration not stated),3.93,7.8,269,–,20,13.5,not active at 30 umol,–,–,–,–,–,–
O=C(CCC(NC(=O)OCc1ccccc1)C(=O)OCCCCl)NC(CSc1ccc([N+](=O)[O-])cc1[N+](=O)[O-])C(=O)NCC(=O)OCCCCl (configuration not stated),4.58,> 30,0.39,–,1.05,0.8,–,35,> 30,–,–,–,–
COCCOC(=O)CNC(=O)C(CSc1ccc([N+](=O)[O-])cc1[N+](=O)[O-])NC(=O)CCC(NC(=O)OCc1ccccc1)C(=O)OCCOC (configuration not stated),1.56,20,0.7,–,10,0.07,–,–,–,–,–,–,–
CCCCC(C)OC(=O)CNC(=O)C(CSc1ccc([N+](=O)[O-])cc1[N+](=O)[O-])NC(=O)CCC(NC(=O)OCc1ccccc1)C(=O)OC(C)CCCC (configuration not stated),6.87,> 30,178,6,5.2,46,–,–,> 30,21,–,–,–
O=C(CCC(NC(=O)OCc1ccccc1)C(=O)OCCCCCl)NC(CSc1ccc([N+](=O)[O-])cc1[N+](=O)[O-])C(=O)NCC(=O)OCCCCCl (configuration not stated),5.56,> 30,0.38,–,3.05,0.12,–,–,28,–,–,–,–
CCC(C)OC(=O)CNC(=O)C(CSc1ccc([N+](=O)[O-])cc1[N+](=O)[O-])NC(=O)CCC(NC(=O)OCc1ccccc1)C(=O)OC(C)CC (configuration not stated),4.91,> 30,> 300,36,2,150,–,–,–,–,–,–,–
O=C(CCC(NC(=O)OCc1ccccc1)C(=O)OC1CCCC1)NC(CSc1ccc([N+](=O)[O-])cc1[N+](=O)[O-])C(=O)NCC(=O)OC1CCCC1 (configuration not stated),5.67,29.6,50.5,–,0.18,280,–,–,> 30,30,–,–,–
CCCCCCCCOC(=O)CNC(=O)C(CSc1ccc([N+](=O)[O-])cc1[N+](=O)[O-])NC(=O)CCC(NC(=O)OCc1ccccc1)C(=O)OCCCCCCCC (configuration not stated),8.99,> 30,95.3,–,–,–,not active at 30 umol,–,–,–,11,not active at 30 umol,–
CC(C)CC(C)OC(=O)CNC(=O)C(CSc1ccc([N+](=O)[O-])cc1[N+](=O)[O-])NC(=O)CCC(NC(=O)OCc1ccccc1)C(=O)OC(C)CC(C)C (configuration not stated),6.73,> 30,43.2,8,0.25,173,–,–,> 30,31,–,–,–
O=C(CCC(NC(=O)OCc1ccccc1)C(=O)OCCF)NC(CSc1ccc([N+](=O)[O-])cc1[N+](=O)[O-])C(=O)NCC(=O)OCCF (configuration not stated),2.97,> 30,15.2,–,21.8,0.99,–,8,> 30,–,26,–,–
CC(C)OC(=O)CNC(=O)C(CSc1ccc([N+](=O)[O-])cc1[N+](=O)[O-])NC(=O)CCC(NC(=O)OCc1ccccc1)C(=O)O (configuration not stated),2.23,–,–,–,–,–,not active at 30 umol,–,–,–,–,not active at 30 umol,–
CCC(C)OC(=O)CNC(=O)C(CSc1ccc([N+](=O)[O-])cc1[N+](=O)[O-])NC(=O)CCC(NC(=O)OCc1ccccc1)C(=O)O (configuration not stated),2.72,20,–,–,20,–,not active at 30 umol,–,–,–,–,–,–
CCCC(C)OC(=O)CNC(=O)C(CSc1ccc([N+](=O)[O-])cc1[N+](=O)[O-])NC(=O)CCC(NC(=O)OCc1ccccc1)C(=O)OC(C)CCC (configuration not stated),5.89,> 30,393,25,3.34,118,–,–,> 30,17,–,–,–
CCCCCOC(=O)CNC(=O)C(CSc1ccc([N+](=O)[O-])cc1[N+](=O)[O-])NC(=O)CCC(NC(=O)OCc1ccccc1)C(=O)OCCCCC (configuration not stated),6.04,> 30,–,–,0.38,789,–,–,6.7,–,–,–,> 300
CCCC(CC)OC(=O)CNC(=O)C(CSc1ccc([N+](=O)[O-])cc1[N+](=O)[O-])NC(=O)CCC(NC(=O)OCc1ccccc1)C(=O)OC(CC)CCC (configuration not stated),6.87,–,–,–,–,–,–,–,–,–,–,–,–
CCCCOC(=O)C(CCC(=O)NC(CSc1ccc([N+](=O)[O-])cc1[N+](=O)[O-])C(=O)NCC(=O)O)NC(=O)OCc1ccccc1 (configuration not stated),2.8,> 30,–,–,10.3,–,–,–,> 30,–,12,–,–
CC(C)C(C)OC(=O)CNC(=O)C(CSc1ccc([N+](=O)[O-])cc1[N+](=O)[O-])NC(=O)CCC(NC(=O)OCc1ccccc1)C(=O)OC(C)C(C)C (configuration not stated),5.75,13.4,245,–,6,24,–,–,< 30,64,–,–,–
CC(C)CCC(C)OC(=O)CNC(=O)C(CSc1ccc([N+](=O)[O-])cc1[N+](=O)[O-])NC(=O)CCC(NC(=O)OCc1ccccc1)C(=O)OC(C)CCC(C)C (configuration not stated),7.71,> 30,> 300,70,34.8,> 9,–,–,–,–,–,–,–
O=C(CCC(NC(=O)OCc1ccccc1)C(=O)OCCCl)NC(CSc1ccc([N+](=O)[O-])cc1[N+](=O)[O-])C(=O)NCC(=O)OCCCl (configuration not stated),3.6,9.92,49.5,–,0.49,101,–,–,–,–,–,–,–
CCCOC(=O)CNC(=O)C(CSc1ccc([N+](=O)[O-])cc1[N+](=O)[O-])NC(=O)CCC(NC(=O)OCc1ccccc1)C(=O)O (configuration not stated),2.31,> 30,–,–,–,–,not active at 30 umol,–,–,–,–,not active at 30 umol,–
CCOC(=O)CNC(=O)C(CSc1ccc([N+](=O)[O-])cc1[N+](=O)[O-])NC(=O)CCC(NC(=O)OCc1ccccc1)C(=O)O (configuration not stated),1.82,> 30,–,–,–,–,–,–,–,–,–,–,–
CCCCCCOC(=O)CNC(=O)C(CSc1ccc([N+](=O)[O-])cc1[N+](=O)[O-])NC(=O)CCC(NC(=O)OCc1ccccc1)C(=O)OCCCCCC (configuration not stated),7.02,> 30,109,–,5.8,18.8,–,36,> 30,–,–,–,–
O=C(CCC(NC(=O)OCc1ccccc1)C(=O)OC1CCCCC1)NC(CSc1ccc([N+](=O)[O-])cc1[N+](=O)[O-])C(=O)NCC(=O)OC1CCCCC1 (configuration not stated),6.65,–,51,–,0.21,243,–,–,–,–,–,–,–
